Assay results taken from ChEMBL document CHEMBL5356984 (RSC Med Chem, 2023).
Calls of active or inactive are those of the source. The rule behind the calls is not given here.

What was measured:
[1] = system: MDA-MB-468; test: Antiproliferative activity against human MDA-MB-468 cells assessed as inhibition of cell viability measured after 48 hrs by MTT assay; type: functional, cell-based; settings: MDA-MB-468, 48 h
Procedure, shortened: (§1)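 MTT cell viability read-out; IC50 obtained by non-linear regression of concentration–response data; values are mean ± SD of three independent experiments.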

[2] = Selectivity index, ratio of IC50 for HEK293T cells to IC50 for human MCF7 cells; type: toxicity; settings: HEK293T cells versus MCF7 cells, read-out: Ratio IC50
Procedure, shortened: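 Viability of 293T and MCF-7 cells was measured by MTT assay, and IC50 was fitted by non-linear regression. The selectivity index is the 293T IC50 divided by the MCF-7 IC50.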

[3] = Thermal stability of compound in boiling toluene at 120 degreeC at 1 mg/ml measured for approximately 12 hrs by HPLC analysis; type: physicochemical
Procedure, shortened: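 Compound at 1 mg mL−1 was heated in distilled boiling toluene at 120 °C for 0–24 h. Remaining percentage was measured by HPLC on a C18 column (5 µm, 4.6 × 250 mm) with MeOH/H2O gradients: 70→100% or 45→100% MeOH over 2–15 min, held at 100% to 20 min, then re-equilibrated.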

[4] = target: Heat shock protein HSP90 (Homo sapiens, UniProt P07900+P08238); test: Inhibition of HSP90 in human MCF7 cells assessed as decrease in CDK4 level at 5 to 20 uM incubated for 48 hrs by Western blot analysis; type: cell-based; settings: dose 5-20 µM
Procedure, shortened: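 MCF-7 or SKBr3 cells were exposed for 48 h, then trypsinised, PBS-washed and lysed in RIPA buffer with phosphatase and protease inhibitors. Cleared lysate (14 000 rpm, 4 °C, 15 min) was BCA-quantified, and 20 µg protein was run on SDS-PAGE and blotted. Blots were blocked in 5% milk, incubated with primary antibodies (1:1000) overnight at 4 °C, then HRP secondary, and developed by ECL. GAPDH (1:10000) was the loading control.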

[5] = system: HCC1806; test: Antiproliferative activity against human HCC1806 cells assessed as inhibition of cell viability measured after 48 hrs by MTT assay; type: functional, cell-based; settings: HCC1806, 48 h; procedure, shortened: as §1
[6] = system: SK-BR-3; test: Induction of apoptosis in human SK-BR-3 cells assessed as necrotic cells at 5 uM incubated for 36 hrs by Annexin V/PI staining based flow cytometry (reference value: 1.89 %); type: functional
[7] = system: SK-BR-3; test: Effect on HSF-1 level in human SK-BR-3 cells assessed as nuclear accumulation at 10 uM incubated for 36 hrs by DAPI staining based immunofluorescence analysis; type: functional, cell-based
Procedure, shortened: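 Cells treated 36 h with DMSO vehicle control, then fixed with 4% paraformaldehyde 15 min, permeabilized with 0.2% Triton X-100 5 min, blocked with 3% BSA 15 min; primary antibody then fluorescent secondary antibody, each 1 h at room temperature; HSP70 green, HSF-1 red, nuclei DAPI; imaged by fluorescence microscopy.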

[8] = system: SK-BR-3; test: Induction of cell cycle arrest in human SK-BR-3 cells assessed as accumulation of cells at G1 phase at 5 to 10 uM incubated for 36 hrs by PI staining based flow cytometry; type: functional; settings: dose 5-10 µM
Procedure, shortened: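 Following 36 h treatment (0, 5, 10 μM), trypsinized cells fixed overnight in 70% ethanol, treated with RNase (0.2 mg/mL) and PI (0.1 mg/mL) for 20 min, then analysed by flow cytometry for cell-cycle distribution; n = 3 versus control.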

SMILES: CN1CCN(/C=C/C(=O)/C=C/c2cccc(O[Si](C)(C)C(C)(C)C)c2)CC1
- IC50 [1]: 8.16 µM
- selectivity ratio [2]: ~4.2
- Stability [3]: Stable
- inhibition [4]: Active
- IC50 [5]: 10.1 µM
- Activity [6]: 1.81%
- Activity [7]: inactive
- Activity [8]: Active
